Assay results taken from ChEMBL document CHEMBL1143719, “Design, synthesis, and anticonvulsant activity of some sulfamides” (Bioorg Med Chem, 2007).
The source made the active and inactive calls. The calls are words filed in the database; no cut-off is given here.

Tests used:
[1] = system: Mus musculus; assay: Anticonvulsant activity in Albino mouse at 100 mg/kg, ip after 0.5 hrs by PTZ assay; type: functional, organism-based; parameters: dose 100 mg/kg
How it was run: (§1)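 Mice given compound ip at 30, 100 and 300 mg/kg in 30% polyethylene glycol 400 and 10% water, 0.01 mL/g body weight. Three animals per dose. Maximal electroshock (MES) or pentylenetetrazol (PTZ) seizure tests were run 0.5 and 4 h after dosing, and animals protected were counted.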

[2] = system: Mus musculus; assay: Neurotoxicity in intraperitoneally dosed Albino mouse at 362 umol/kg by RotoRod test; type: toxicity, organism-based; settings: in vivo, ip
How it was run: (§2)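 Median neurotoxic dose in albino mice given compound ip in 30% PEG 400 and 10% water, at the time of peak effect. Six animals per dose were tested on RotoRod and the percentage showing minimal neurotoxicity was recorded. Where TD50 could not be completed, the highest dose tested is reported.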

[3] = system: Mus musculus; assay: Neurotoxicity in Albino mouse at 30 mg/kg, ip after 0.5 hrs by RotoRod test; type: toxicity, organism-based; parameters: dose 30 mg/kg, route intraperitoneal; settings: in vivo
How it was run: (§3)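 RotoRod neurotoxicity screen in mice dosed ip at 30, 100 and 300 mg/kg, in vehicle of 30% PEG 400 and 10% water (0.01 mL/g). Three animals per dose, tested 0.5 and 4 h after administration. Affected animals were scored per group.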

[4] = system: Mus musculus; assay: Anticonvulsant activity assessed as time of peak effect in intraperitoneally dosed Albino mouse by MES assay; type: functional
How it was run: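 Phase II quantification in albino mice (ip; 30% PEG 400 and 10% water vehicle). Time of peak effect was determined first. Groups of six mice then received different doses at that time. MES ED50 is the dose protecting 50% of animals, in µmol/kg.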

[5] = system: Mus musculus; assay: Anticonvulsant activity in Albino mouse at 30 mg/kg, ip after 0.5 hrs by PTZ assay; type: functional, organism-based; parameters: dose 30 mg/kg; how it was run: as §1
[6] = system: Mus musculus; assay: Neurotoxicity in Albino mouse at 100 mg/kg, ip after 4 hrs by RotoRod test; type: toxicity, organism-based; parameters: dose 100 mg/kg, route intraperitoneal; settings: in vivo; how it was run: as §3
[7] = system: Mus musculus; assay: Anticonvulsant activity in Albino mouse at 100 mg/kg, ip after 0.5 hrs by MES assay; type: functional, organism-based; parameters: dose 100 mg/kg; how it was run: as §1
[8] = system: Mus musculus; assay: Anticonvulsant activity in intraperitoneally dosed Albino mouse at 362 umol/kg by PTZ assay; type: functional, organism-based
How it was run: (§4)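 Phase II PTZ test in albino mice dosed ip (30% PEG 400 and 10% water), at the predetermined time of peak effect, in groups of six animals.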

[9] = system: Mus musculus; assay: Anticonvulsant activity in Albino mouse at 30 mg/kg, ip after 4 hrs by PTZ assay; type: functional, organism-based; parameters: dose 30 mg/kg; how it was run: as §1
[10] = system: Mus musculus; assay: Anticonvulsant activity in Albino mouse at 30 mg/kg, ip after 4 hrs by MES assay; type: functional, organism-based; parameters: dose 30 mg/kg; how it was run: as §1
[11] = system: Mus musculus; assay: Neurotoxicity in Albino mouse at 30 mg/kg, ip after 4 hrs by RotoRod test; type: toxicity, organism-based; parameters: dose 30 mg/kg, route intraperitoneal; settings: in vivo; how it was run: as §3
[12] = system: Mus musculus; assay: Neurotoxicity in Albino mouse at 100 mg/kg, ip after 0.5 hrs by RotoRod test; type: toxicity, organism-based; parameters: dose 100 mg/kg, route intraperitoneal; settings: in vivo; how it was run: as §3
[13] = species on record: Mus musculus; assay: Protective index, ratio of TD50 against Albino mouse to ED50 for Albino mouse; type: functional
[14] = system: Mus musculus; assay: Anticonvulsant activity in Albino mouse at 100 mg/kg, ip after 4 hrs by PTZ assay; type: functional, organism-based; parameters: dose 100 mg/kg; how it was run: as §1
[15] = system: Mus musculus; assay: (§5) Neurotoxicity in intraperitoneally dosed Albino mouse by RotoRod test; type: toxicity, organism-based; settings: in vivo, ip; how it was run: as §2
[16] = as §5; type: toxicity, organism-based; settings: Albino, in vivo, ip; how it was run: as §2
[17] = system: Mus musculus; assay: Anticonvulsant activity in Albino mouse at 100 mg/kg, ip after 4 hrs by MES assay; type: functional, organism-based; parameters: dose 100 mg/kg; how it was run: as §1
[18] = system: Mus musculus; assay: Neurotoxicity in intraperitoneally dosed Albino mouse at 385 umol/kg by RotoRod test; type: toxicity, organism-based; settings: in vivo, ip; how it was run: as §2
[19] = system: Mus musculus; assay: Anticonvulsant activity in intraperitoneally dosed Albino mouse at 385 umol/kg by PTZ assay; type: functional, organism-based; how it was run: as §4
[20] = system: Mus musculus; assay: Neurotoxicity in Albino mouse at 300 mg/kg, ip after 0.5 hrs by RotoRod test; type: toxicity, organism-based; parameters: dose 300 mg/kg, route intraperitoneal; settings: in vivo; how it was run: as §3
[21] = system: Mus musculus; assay: Anticonvulsant activity in Albino mouse at 30 mg/kg, ip after 0.5 hrs by MES assay; type: functional, organism-based; parameters: dose 30 mg/kg; how it was run: as §1
[22] = system: Mus musculus; assay: Anticonvulsant activity in Albino mouse at 300 mg/kg, ip after 4 hrs by PTZ assay; type: functional, organism-based; parameters: dose 300 mg/kg; how it was run: as §1
[23] = system: Mus musculus; assay: Anticonvulsant activity in Albino mouse at 300 mg/kg, ip after 0.5 hrs by MES assay; type: functional, organism-based; parameters: dose 300 mg/kg; how it was run: as §1
[24] = system: Mus musculus; assay: Anticonvulsant activity in Albino mouse at 300 mg/kg, ip after 0.5 hrs by PTZ assay; type: functional, organism-based; parameters: dose 300 mg/kg; how it was run: as §1
[25] = system: Mus musculus; assay: Anticonvulsant activity in Albino mouse at 300 mg/kg, ip after 4 hrs by MES assay; type: functional, organism-based; parameters: dose 300 mg/kg; how it was run: as §1
[26] = system: Mus musculus; assay: Neurotoxicity in Albino mouse at 300 mg/kg, ip after 4 hrs by RotoRod test; type: toxicity, organism-based; parameters: dose 300 mg/kg, route intraperitoneal; settings: in vivo; how it was run: as §3
[27] = system: Mus musculus; assay: Anticonvulsant activity in intraperitoneally dosed Albino mouse at 481 umol/kg by PTZ assay; type: functional, organism-based; how it was run: as §4
[28] = system: Mus musculus; assay: Neurotoxicity in intraperitoneally dosed Albino mouse at 481 umol/kg by RotoRod test; type: toxicity, organism-based; settings: in vivo, ip; how it was run: as §2
[29] = system: Mus musculus; assay: Anticonvulsant activity in intraperitoneally dosed Albino mouse at 1613 umol/kg by PTZ assay; type: functional, organism-based; how it was run: as §4
[30] = system: Mus musculus; assay: Neurotoxic time of peak effect in intraperitoneally dosed Albino mouse by RotoRod test; type: ADME, organism-based; settings: in vivo, ip; how it was run: as §2
[31] = system: Mus musculus; assay: Anticonvulsant activity in intraperitoneally dosed Albino mouse by MES assay; type: functional; settings: ip

Q: Which Activity [1] does the source give for O=S(=O)(NCc1ccccc1)NCc1ccccc1 [BENZYL(BENZYLSULFAMOYL)AMINE] here?
A: inactive

Q: What about the Activity [2] of the same compound?
A: 0%

Q: And the Activity [3]?
A: Non-toxic

Q: What about the Activity [4] of the same compound?
A: 2 h

Q: And the Activity [5]?
A: inactive

Q: What about the Activity [6] of the same compound?
A: Non-toxic

Q: And the Activity [7]?
A: Active

Q: What about the Activity [8] of the same compound?
A: inactive

Q: What about the Activity [9] of the same compound?
A: inactive

Q: What about the Activity [10] of the same compound?
A: inactive

Q: And the Activity [11]?
A: Non-toxic

Q: What about the Activity [12] of the same compound?
A: Non-toxic

Q: And the PI [13]?
A: >1.5

Q: What about the Activity [14] of the same compound?
A: inactive

Q: And the Activity [15]?
A: 0%

Q: And the TD50 [16]?
A: > 362 µmol/kg

Q: And the Activity [17]?
A: inactive

Q: For O=S(=O)(NC1CCCCC1)NC1CCCCC1, which Activity [1] is on record?
A: inactive

Q: And the Activity [3]?
A: Non-toxic

Q: What about the Activity [4] of the same compound?
A: 0.5 h

Q: And the Activity [5]?
A: inactive

Q: What about the Activity [6] of the same compound?
A: Non-toxic

Q: What about the Activity [18] of the same compound?
A: 0%

Q: And the Activity [9]?
A: inactive

Q: And the Activity [10]?
A: inactive

Q: And the Activity [11]?
A: Non-toxic

Q: And the Activity [12]?
A: Non-toxic

Q: What about the PI [13] of the same compound?
A: >2.5

Q: What about the Activity [14] of the same compound?
A: inactive

Q: What about the Activity [15] of the same compound?
A: 0%

Q: What about the TD50 [16] of the same compound?
A: > 385 µmol/kg

Q: And the Activity [19]?
A: inactive

Q: And the Activity [17]?
A: inactive

Q: Which Activity [1] does the source give for CC(C)(C)OC(=O)NS(=O)(=O)NCc1ccccc1 here?
A: inactive

Q: What about the Activity [3] of the same compound?
A: Non-toxic

Q: And the Activity [20]?
A: Non-toxic

Q: And the Activity [5]?
A: inactive

Q: What about the Activity [21] of the same compound?
A: inactive

Q: And the Activity [6]?
A: Non-toxic

Q: What about the Activity [7] of the same compound?
A: inactive

Q: And the Activity [9]?
A: inactive

Q: What about the Activity [10] of the same compound?
A: inactive

Q: What about the Activity [11] of the same compound?
A: Non-toxic

Q: What about the Activity [12] of the same compound?
A: Non-toxic

Q: And the Activity [22]?
A: inactive

Q: And the Activity [23]?
A: inactive

Q: What about the Activity [14] of the same compound?
A: inactive

Q: What about the Activity [24] of the same compound?
A: inactive

Q: And the Activity [25]?
A: inactive

Q: And the Activity [26]?
A: Non-toxic

Q: What about the Activity [17] of the same compound?
A: inactive

Q: What does the source list for CCCCNS(=O)(=O)NCCCC [BUTYL(BUTYLSULFAMOYL)AMINE]?
A: Activity [1]: inactive; Activity [3]: Non-toxic; Activity [4]: 2 h; Activity [27]: inactive; Activity [5]: inactive; Activity [6]: Non-toxic; Activity [28]: 0%; Activity [9]: inactive; Activity [10]: inactive; Activity [11]: Non-toxic; Activity [12]: Non-toxic; PI [13]: >1.6; Activity [14]: inactive; Activity [15]: 0%; TD50 [16]: > 481 µmol/kg; Activity [17]: inactive

Q: Which results are given for CCCCN(CCCC)S(=O)(=O)N(CCCC)CCCC?
A: Activity [1]: inactive; Activity [3]: Non-toxic; Activity [20]: Non-toxic; Activity [5]: inactive; Activity [21]: inactive; Activity [6]: Non-toxic; Activity [7]: inactive; Activity [10]: inactive; Activity [11]: Non-toxic; Activity [12]: Non-toxic; Activity [22]: inactive; Activity [23]: inactive; Activity [14]: inactive; Activity [24]: inactive; Activity [25]: inactive; Activity [26]: Non-toxic; Activity [17]: inactive

Q: Which results are given for CCCN(CCC)S(=O)(=O)N(CCC)CCC?
A: Activity [1]: inactive; Activity [3]: Non-toxic; Activity [20]: Non-toxic; Activity [5]: inactive; Activity [21]: inactive; Activity [6]: Non-toxic; Activity [7]: inactive; Activity [9]: inactive; Activity [10]: inactive; Activity [11]: Non-toxic; Activity [12]: Non-toxic; Activity [22]: inactive; Activity [23]: inactive; Activity [14]: inactive; Activity [24]: inactive; Activity [25]: inactive; Activity [26]: Non-toxic; Activity [17]: inactive

Q: Which results are given for NS(=O)(=O)NCc1ccccc1?
A: Activity [1]: inactive; Activity [3]: Non-toxic; Activity [29]: inactive; Activity [30]: 0.5 h; Activity [20]: Non-toxic; Activity [4]: 0.5 h; Activity [5]: inactive; Activity [6]: Non-toxic; Activity [7]: Active; Activity [9]: inactive; Activity [11]: Non-toxic; Activity [12]: Non-toxic; PI [13]: 5.9; Activity [22]: inactive; Activity [23]: Active; ED50 [31]: 239 µmol/kg; Activity [14]: inactive; Activity [24]: inactive; TD50 [16]: 1420 µmol/kg; Activity [25]: Active; Activity [26]: Non-toxic

Q: With O=S(=O)(NC1CC1)NC1CC1 as the compound, how does the Activity [1] read?
A: inactive

Q: What about the Activity [3] of the same compound?
A: Non-toxic

Q: And the Activity [20]?
A: Non-toxic

Q: And the Activity [5]?
A: inactive

Q: And the Activity [21]?
A: inactive

Q: What about the Activity [6] of the same compound?
A: Non-toxic

Q: And the Activity [7]?
A: inactive

Q: And the Activity [9]?
A: inactive

Q: And the Activity [10]?
A: inactive

Q: And the Activity [11]?
A: Non-toxic

Q: What about the Activity [12] of the same compound?
A: Non-toxic

Q: And the Activity [22]?
A: inactive

Q: And the Activity [23]?
A: inactive

Q: What about the Activity [14] of the same compound?
A: inactive

Q: What about the Activity [24] of the same compound?
A: inactive

Q: What about the Activity [25] of the same compound?
A: inactive

Q: What about the Activity [26] of the same compound?
A: Non-toxic

Q: What about the Activity [17] of the same compound?
A: inactive
